PubChem BioAssay
Active and inactive are the calls of the source.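 Rule for the calls, unless noted: active = fluorescence slope after compound addition differing from the mean of all tested samples at 99.7% confidence, mostly higher but some lower; inactive = the rest.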

Assays:
[1] = inhibitors of TNFa-induced NFkB p65 translocation, primary screen, imaging, HUVEC, MLSMR starter and 10KST1 sets (AID 438;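 active = inhibition above 20% together with a positive visual image hit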;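 note: compound added about 3h40 before a 20 min TNFalpha stimulation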;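 for inhibition: signal is the nuclear over cytoplasmic p65 intensity ratio per well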); details: HUVEC TNFa-induced p65 nuclear translocation; cell count: measured here: nuclei count (cytotoxicity indicator), at 2.08 µM; inhibition: at 2 µM, stronger effect = higher value, 0% TNFa-plus-vehicle, 100% no-TNFa wells
[2] = endothelial E-selectin expression blockers – imaging, HUVEC, immunofluorescence, MLSMR starter and 10KST1 sets, primary screen (AID 487;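 active = visually confirmed hit in the image check and inhibition above 20%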;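 for inhibition: signal is fraction of cell area covered by stained E-selectin grains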;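 for nuclei count: 100% = median nuclei count of all wells on the same plate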); details: HUVEC TNFalpha-induced E-selectin immunofluorescence imaging, at 2 µM; inhibition: stronger effect = higher value; nuclei count: measured here: cell number, toxicity
[3] = Primary imaging screen for DUSP6 inhibitors that restore phospho-Erk in transfected HeLa cells, chemical complementation (AID 609;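 active = compounds giving at least 50% inhibition in the cell-based MKP-3 phosphatase rescue imaging test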;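 for inhibition: phospho-Erk level distribution per well compared with pooled transfected vehicle control wells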); details: HeLa MKP-3 transfected, phospho-Erk imaging KS statistic, at 10 µM, cells stimulated with TPA for 15 min
[4] = biological target: Dual specificity protein phosphatase 6 (Homo sapiens) (UniProt Q16828); assay: as above; details: HeLa MKP-3 transfected, phospho-Erk imaging KS statistic; at 10 µM; stronger effect = higher value; cells stimulated with TPA for 15 min
Dual specificity protein phosphatase 6 (Homo sapiens), sequence (Q16828 whole entry, looked up): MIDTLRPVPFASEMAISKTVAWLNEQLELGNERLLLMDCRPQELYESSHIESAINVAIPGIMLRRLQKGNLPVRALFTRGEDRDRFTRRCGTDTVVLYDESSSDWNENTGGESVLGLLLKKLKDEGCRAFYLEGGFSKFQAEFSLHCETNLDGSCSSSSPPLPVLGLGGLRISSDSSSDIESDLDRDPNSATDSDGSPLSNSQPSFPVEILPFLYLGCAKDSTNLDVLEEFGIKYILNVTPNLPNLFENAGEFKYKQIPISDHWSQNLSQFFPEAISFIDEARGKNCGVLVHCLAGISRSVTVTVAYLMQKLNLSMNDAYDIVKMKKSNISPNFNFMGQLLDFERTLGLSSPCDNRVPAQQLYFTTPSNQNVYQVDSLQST

[5] = biological target: Voltage-gated potassium channel subunit beta-2 (Rattus norvegicus) (UniProt P62483); assay: inhibitors of rat Kvbeta2 reductase activity – biochemical, NADPH fluorescence, primary screen (AID 622;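 active = fluorescence slope higher than the sample average by over 3 SD, cut at about -0.22 in these data, passing the limit was not always enough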;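 note: slope of raw intensity against log time taken from 70 to 1610 s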); details: recombinant KvBeta, 4-cyanobenzaldehyde reduction, at 10 µM, stronger effect = higher value
Voltage-gated potassium channel subunit beta-2 (Rattus norvegicus), sequence (P62483 whole entry, looked up): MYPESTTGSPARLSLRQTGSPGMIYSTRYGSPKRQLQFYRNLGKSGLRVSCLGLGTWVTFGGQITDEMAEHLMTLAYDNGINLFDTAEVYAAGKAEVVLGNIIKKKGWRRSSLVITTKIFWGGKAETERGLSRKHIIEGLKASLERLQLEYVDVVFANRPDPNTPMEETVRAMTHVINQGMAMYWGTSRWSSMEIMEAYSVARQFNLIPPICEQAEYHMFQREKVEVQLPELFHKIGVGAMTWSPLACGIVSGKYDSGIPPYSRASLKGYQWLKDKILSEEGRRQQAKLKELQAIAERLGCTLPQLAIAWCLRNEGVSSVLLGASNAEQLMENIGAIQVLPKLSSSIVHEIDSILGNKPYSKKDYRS

[6] = biological target: Voltage-gated potassium channel subunit beta-2 (Rattus norvegicus) (UniProt P62483); assay: enhancers of rat Kvbeta2 NADPH turnover – biochemical, NADPH fluorescence, primary screen (AID 623;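 active = NADPH fluorescence slope more negative than the mean of all samples by about 3 SD, 99.7% confidence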;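 note: fluorescence intensity change per second fitted from 20 to 320 s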); details: Recombinant KvBeta, NADPH fluorescence decrease slope, 10 min; at 10 µM; stronger effect = lower value
[7] = biological target: Muscarinic acetylcholine receptor M4 (Homo sapiens) (UniProt P08173); assay: M4-linked GIRK flux change, two-sided – cell-based, HEK293 M4/GIRK, thallium flux, BTC-AM, M4 allosteric agonist project, primary screen (AID 625); details: at 10 µM, actives lie on both sides;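 note: thallium influx through GIRK channels coupled to M4 in HEK293 cells with BTC-AM dye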
Muscarinic acetylcholine receptor M4 (Homo sapiens), sequence (P08173 whole entry, looked up): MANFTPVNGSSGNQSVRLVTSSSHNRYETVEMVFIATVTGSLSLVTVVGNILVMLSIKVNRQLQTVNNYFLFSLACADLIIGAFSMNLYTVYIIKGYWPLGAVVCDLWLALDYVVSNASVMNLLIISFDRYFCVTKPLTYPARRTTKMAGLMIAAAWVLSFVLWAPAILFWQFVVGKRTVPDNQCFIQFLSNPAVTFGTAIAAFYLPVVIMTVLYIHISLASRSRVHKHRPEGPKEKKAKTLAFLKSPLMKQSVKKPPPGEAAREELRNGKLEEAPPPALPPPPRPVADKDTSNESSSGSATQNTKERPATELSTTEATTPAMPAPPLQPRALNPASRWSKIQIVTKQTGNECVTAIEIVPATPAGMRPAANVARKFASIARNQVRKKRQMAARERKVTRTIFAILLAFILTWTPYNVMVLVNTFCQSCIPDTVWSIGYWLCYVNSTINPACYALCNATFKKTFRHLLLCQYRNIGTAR
Method in brief: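 Assay system: HEK293 cells with M4 receptor and GIRK channels / Controls: carbachol and DMSO controls / Schedule: 1 h dye loading, 2 min kinetic read / Technique: kinetic fluorescence with BTC-AM dye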

[8] = inhibitors of larval lipid processing in zebrafish, primary screen, whole organism, PED6 fluorescence, gall bladder and intestine (AID 686;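 active = a full or partial loss of lipid-probe fluorescence in the fish gall bladder, intestine or both, judged by eye; inactive = no fluorescence loss, or compound toxic to the fish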;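 note: larvae 5 to 7 days old with five fish per well; signal comes from phospholipase A2 cleavage of quenched PED6 carried via bile; overnight exposure to compound and PED6 before scoring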); details: Zebrafish larvae PED6 lipid processing, fluorescence scoring; screened at 20 µM (by protocol)
Method in brief: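 Doses: 20 µM single dose. Test system: live zebrafish larvae aged 5-7 days, whole organism. Quantity: five larvae per well. Measured by: By-eye fluorescence microscopy. Reagent: ingested quenched lipid PED6 at 100 nM. Read-out: visual per-well fluorescence inhibition score. Times: overnight exposure of larvae to compound plus PED6.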

[9] = loss of swimming-algae plug formation – whole organism, Chlamydomonas reinhardtii, WT vs cilia-less mutant, absorbance, 96-well, primary screen (AID 463189;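 active = inhibition at or above 50% relative to wild type and mutant plate controls; inactive = inhibition below 50%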;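 note: 0% = wild type cc124 cells in DMSO and 100% = ciliumless bld1 mutant cells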); details: Chlamydomonas reinhardtii gravitaxis, OD600 absorbance, 2 days; at 10 µM; stronger effect = higher value
[10] = measured here: cell density z-score
[11] = measured here: nuclear c-Myc green intensity z-score
[12] = measured here: nuclear pErk red intensity z-score, stronger effect = higher value

SMILES | cell count [1] | inhibition [1] | inhibition [2] | nuclei count [2] [%] | z-score [3, 10] | z-score [3, 11] | z-score [3, 12] | inhibition [4] | fluorescence slope [5] | NADPH fluorescence slope [6] | fluorescence slope [7] | outcome [8] | inhibition [9]
Cc1cccc(-c2nnc3n2N=C(c2ccc(Br)cc2)CS3)c1 | 769 | -2.9% (inactive) | -27.2% (inactive) | 176 | -0.385 | 0.639 | 0.0185 | -2.91% (inactive) | -0.433 (inactive) | -5.4e-05 (inactive) | 0.006 (inactive) | inactive | -0.766% (inactive)
CC1(C)NC(=O)N(CC(O)COc2cc3ccccc3cc2C(=O)N2CCCCC2)C1=O (stereo unspecified) | 595 | -11.9% (inactive) | 5.9% (inactive) | 157 | 0.439 | 1.12 | -0.435 | 5.42% (inactive) | -0.383 (inactive) | 2.1e-06 (inactive) | 0.00552 (inactive) | inactive | 33.9% (inactive)
Cc1cccc(OCCN2CSC(=S)N(C)C2)c1 | 542 | -14.5% (inactive) | -138% (inactive) | 129 | 0.0536 | -1.14 | 0.0169 | 9.42% (inactive) | -0.494 (inactive) | -7.6e-05 (inactive) | 0.0046 (inactive) | inactive; toxic | 45.3% (inactive)
CC(C)(C)NC(=O)/C=N/O | 637 | -13.4% (inactive) | -71.6% (inactive) | 166 | -0.0727 | -0.26 | 0.222 | 1.63% (inactive) | -0.466 (inactive) | -3.8e-05 (inactive) | 0.00655 (inactive) | inactive | 25.5% (inactive)
O=C(NCCc1ccccc1)/C(=N\O)c1ccccc1 | 555 | -5.6% (inactive) | 19.1% (inactive) | 182 | 1.61 | -1.77 | -0.308 | 13.9% (inactive) | -0.404 (inactive) | -8.5e-06 (inactive) | 0.00486 (inactive) | inactive | 2.81% (inactive)
O=S(=O)(N[C@@H]1C[C@H]2CC[C@@H]1C2)c1cccs1 | 433 | -8.9% (inactive) | -51.9% (inactive) | 155 | 1.4 | -0.527 | -0.281 | 9.37% (inactive) | -0.458 (inactive) | -3.1e-05 (inactive) | 0.00569 (inactive) | inactive | -1.87% (inactive)
Cc1nnc(N2CCOCC2)c2ccccc12 | 590 | -0.6% (inactive) | -63.6% (inactive) | 148 | 0.561 | 0.102 | -1.27 | 1.63% (inactive) | -0.472 (inactive) | -0.000134 (inactive) | 0.00562 (inactive) | inactive | 14.9% (inactive)
CCCSc1nnc2n(Cc3ccccc3)c(=O)c3c4c(sc3n12)CCC4 | 405 | -0.7% (inactive) | -31.5% (inactive) | 170 | 0.317 | -0.563 | 1.11 | -4.59% (inactive) | -0.453 (inactive) | -0.000111 (inactive) | 0.00548 (inactive) | inactive | 9.79% (inactive)
CCCC(=O)Nc1nn(CCC)c2nc3ccccc3cc12 | 632 | -8.1% (inactive) | 7.7% (inactive) | 142 | -0.342 | -1.58 | 0.919 | 2.71% (inactive) | -0.481 (inactive) | -6.7e-05 (inactive) | 0.00673 (inactive) | inactive | 6.78% (inactive)
Cn1c(OCc2cccnc2)nc2c1c(=O)n(Cc1ccccc1)c(=O)n2C | 719 | -11.2% (inactive) | -145% (inactive) | 176 | 1.38 | -0.255 | -1.04 | 25.8% (inactive) | -0.489 (inactive) | -5.3e-05 (inactive) | 0.00844 (inactive) | inactive | 21.1% (inactive)
CN(Cc1ccccc1)c1ncnc2ccc(Br)cc12 | 591 | -9.8% (inactive) | -5.2% (inactive) | 116 | -0.293 | -0.951 | 0.281 | 2.92% (inactive) | -0.517 (inactive) | -8e-05 (inactive) | 0.00669 (inactive) | inactive | 18.9% (inactive)
COc1ccc(-n2ncc3c(NCCCn4ccnc4)ncnc32)cc1 | 614 | -4% (inactive) | 0.9% (inactive) | 170 | -0.682 | 1.35 | -0.266 | 3.42% (inactive) | -0.394 (inactive) | -5.9e-06 (inactive) | 0.00474 (inactive) | inactive | 1.19% (inactive)
Cn1c(=O)c2c(nc(NCCCO)n2Cc2cccc(C(F)(F)F)c2)n(C)c1=O | 652 | -11.8% (inactive) | -70% (inactive) | 95.4 | -1.68 | -0.0388 | 0.32 | -5.95% (inactive) | -0.492 (inactive) | -6.8e-05 (inactive) | 0.00722 (inactive) | inactive | -3.98% (inactive)
O=C(O)c1cc2cccc(S(=O)(=O)N3CCOCC3)c2cc1O | 655 | -1.8% (inactive) | -122% (inactive) | 164 | -0.358 | 0.0278 | -2.77 | -9.66% (inactive) | -0.0405 (active) | -1e-05 (inactive) | 0.00567 (inactive) | inactive | -7.07% (inactive)
CCCCCNC(=O)C(C#N)c1nc2ccccc2nc1N1CC(C)OC(C)C1 (stereo unspecified) | 366 | -5.7% (inactive) | -192% (inactive) | 130 | 1.56 | -0.566 | -0.352 | 19.4% (inactive) | -0.482 (inactive) | -8.1e-05 (inactive) | 0.00502 (inactive) | inactive | -1.81% (inactive)
Cc1c(Cl)cccc1N1C(=O)C2ON(c3ccccc3)C(c3cccnc3)C2C1=O (stereo unspecified) | 542 | -6.8% (inactive) | 9.6% (inactive) | 83.2 | 0.393 | 0.964 | -1.74 | 6.04% (inactive) | -0.497 (inactive) | -1.3e-05 (inactive) | 0.00557 (inactive) | inactive | 20% (inactive)
CCCSc1nc(N2CCOCC2)c2c(c1C#N)CCCC2 | 569 | -12.9% (inactive) | -93.9% (inactive) | 147 | 0.303 | 0.327 | 2.25 | 10.9% (inactive) | -0.467 (inactive) | -0.000102 (inactive) | 0.00772 (inactive) | inactive | 5.19% (inactive)
C=C(C)CC1N(c2cccc(OC)c2)C(=O)[C@@H]2C(C(=O)O)[C@H]3C=C[C@@]12O3 (stereo partly specified) | 628 | -15.4% (inactive) | 51.9% (inactive) | 182 | -0.541 | 1.19 | 1.46 | -7.28% (inactive) | -0.49 (inactive) | -7.9e-05 (inactive) | 0.00494 (inactive) | inactive | -0.618% (inactive)
COc1cccc(C2/C(=C(\O)c3ccc4c(c3)OCCO4)C(=O)C(=O)N2CCCN(C)C)c1OC (stereo unspecified) | 396 | 1.1% (inactive) | -21.2% (inactive) | 174 | 0.231 | -0.342 | 2 | -6.86% (inactive) | -0.452 (inactive) | -9.9e-05 (inactive) | 0.00452 (inactive) | inactive | 18.1% (inactive)
COc1ccc(-n2ncc3c(N4CCC(C(N)=O)CC4)ncnc32)cc1 | 602 | -18.6% (inactive) | -114% (inactive) | 159 | 0.0865 | 1.24 | -0.312 | 13.4% (inactive) | -0.385 (inactive) | -6.8e-05 (inactive) | 0.00675 (inactive) | inactive | -0.327% (inactive)
CCOCCn1c(SCc2c(F)cccc2Cl)nc2c1c(=O)[nH]c(=O)n2C | 620 | 3.9% (inactive) | -40.4% (inactive) | 114 | -0.473 | 0.0694 | 0.197 | -9.53% (inactive) | -0.472 (inactive) | -4.5e-05 (inactive) | 0.00638 (inactive) | inactive | -4.7% (inactive)
CC1(C)Cc2c(C#N)c(SCc3nc4ccccc4[nH]3)nc(N3CCOCC3)c2CO1 | 464 | -6.9% (inactive) | -111% (inactive) | 99.1 | -1.63 | 0.58 | -0.0845 | 3.97% (inactive) | -0.39 (inactive) | 1.4e-05 (inactive) | 0.00539 (inactive) | inactive | -18.5% (inactive)
CCC(NC(=O)Nn1cnnc1)(C(F)(F)F)C(F)(F)F | 726 | 3.1% (inactive) | -59.3% (inactive) | 185 | -0.283 | -1.06 | 1.12 | 1.98% (inactive) | -0.49 (inactive) | -6.6e-05 (inactive) | 0.00453 (inactive) | inactive | 19.5% (inactive)
CC(C)CN1C(=O)c2ccc(C(=O)Nc3ccccn3)cc2C1=O | 669 | -5.4% (inactive) | 50% (inactive) | 136 | -1.42 | 1.32 | -0.345 | -11.4% (inactive) | -0.495 (inactive) | -4.7e-05 (inactive) | 0.00831 (inactive) | inactive | -7.05% (inactive)
COC(=O)NCC12CC3CC(C1)CC(CNC(=O)OC)(C3)C2 | 541 | 2.3% (inactive) | -75% (inactive) | 122 | 0.785 | 1.4 | -1.34 | 5.42% (inactive) | -0.467 (inactive) | -0.0001 (inactive) | 0.00455 (inactive) | inactive | -5.97% (inactive)
COc1ccc(CSC2=NCCN2)cc1Cl | 382 | -2.2% (inactive) | -95.2% (inactive) | 83.1 | -0.238 | 2.09 | 0.748 | 9.42% (inactive) | -0.459 (inactive) | -7e-05 (inactive) | 0.00397 (inactive) | inactive | 143% (active)
COc1cc2c(cc1OC)C1(CCCC1)C(N)=C2C#N | 374 | 2.5% (inactive) | 36.9% (inactive) | 104 | -0.0432 | -0.638 | 1.42 | 17.4% (inactive) | -0.437 (inactive) | -0.000121 (inactive) | 0.00412 (inactive) | inactive | 2.1% (inactive)
